In the library only some 4% were active in any assay of this set; here they are far more common.
CHO parental Ca = counter-screen: ATP calcium response change in parental CHO cells; parental CHO-K1, ATP-induced calcium, Fluo-8 fluorescence; 0.63% of 330,000 active; inhibition, % at 5.6 µM;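 active = inhibition above that plate's mean sample inhibition plus 3 SD, cut at about 26% in these data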;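 also: 0% = ATP-challenged DMSO wells and 100% = DMSO wells without ATP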
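Material – parental CHO cells · Reagent – ATP stimulus · Compound – single nominal dose of 5.6 µM per compound · Detection – Fluo-8 fluorescence · Read-out basis – percent inhibition of calcium signal · Controls – ATP-challenged DMSO wells low, unchallenged DMSO wells high · Repeats – no replicates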
TAAR1 ag = human TAAR1 agonism. Q96RJ0. CHO RD-HGA16 TAAR1, Fluo-8 calcium fluorescence; vehicle wells 0%, saturating PEA agonist 100%. activation, % at 3 µM. 0.99% of 360,000 active;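 active = activation above the mean activation of all test compounds in the run plus 3 SD, cut at about 38% in these data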
Target sequence (Q96RJ0 whole entry, looked up): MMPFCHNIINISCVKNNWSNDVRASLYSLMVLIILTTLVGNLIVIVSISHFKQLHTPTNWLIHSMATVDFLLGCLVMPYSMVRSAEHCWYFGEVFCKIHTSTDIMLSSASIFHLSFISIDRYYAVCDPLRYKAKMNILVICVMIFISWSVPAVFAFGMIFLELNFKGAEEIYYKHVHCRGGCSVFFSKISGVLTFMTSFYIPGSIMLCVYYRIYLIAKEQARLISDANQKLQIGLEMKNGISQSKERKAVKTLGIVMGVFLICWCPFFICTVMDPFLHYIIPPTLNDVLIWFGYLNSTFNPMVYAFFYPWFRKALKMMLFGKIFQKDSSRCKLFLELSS
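Assay system – CHO-derived RD-HGA16 cells with stable Gα16 and human TAAR1 · Compound dosing – one-point dosing at 3 µM (nominal) · Incubation – 17-24 h seeding, 75 min 37 °C dye, 30 min RT · Measured by – kinetic Fluo-8 calcium fluorescence · Control set – DMSO vehicle as 0%, PEA at EC100 as 100% · Repeats – single well for each compound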
OX1R antag-1 = OX1R (human) antagonism. 1.8% of 330,000 active. O43613. AID 485270. inhibition, % at 6.6 µM. OX1R-expressing cells, FRET antagonist read-out; in the data active = inhibition mostly above about 38%, no sharp cut-off; inactive = mostly below about 40%;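 also: 0% = agonist challenge alone and 100% = reference antagonist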
OX1R antag-2 = antagonists of human orexin 1 receptor | inhibition, % at 5 µM | O43613 | 0.43% of 330,000 active | AID 434989 | CHO/OX1R cells, Fluo-8 calcium fluorescence, orexin A;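 active = inhibition above its plate's threshold, mean inhibition of all tested compounds on the plate plus 3 SD, cut at about 37% in these data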;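 also: 0% = orexin A challenge wells and 100% = SB-334867-A antagonist wells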
TAAR1 antagonist = human TAAR1 antagonism | CHO RD-HGA16 TAAR1, Fluo-8 calcium fluorescence, antagonist | 1.5% of 360,000 active | Q96RJ0 | AID 624466 | inhibition, % at 3 µM;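 active = inhibition above a per-plate cutoff, the mean inhibition of test compounds on that plate plus 3 SD, cut at about 49% in these data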;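 also: 0% = DMSO plus EC80 beta-PEA response and 100% = DMSO alone without agonist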
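Assay system: CHO-derived RD-HGA16 cells stably expressing human TAAR1 plus Gα16. Timing: 140 s kinetic read after compound, 140 s after agonist. Technique: kinetic Fluo-8 calcium fluorescence measurement. Measure: % inhibition of agonist calcium response.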
TAAR1 nonsel count = counter-screen for TAAR1 antagonists: nonselective antagonists | shares compounds with TAAR1 antagonist | counterscreen cell line, calcium fluorescence, antagonist mode | inhibition, % at 3 µM | 77% of 2,400 active; in the data active = inhibition above about 22%;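 also: CHO-Ga16 host cells stimulated with ATP at an EC80 level; 0% = agonist EC80 plus vehicle and 100% = vehicle without agonist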
TAAR1 ant conf = confirmation of human TAAR1 antagonists; 40% of 2,400 active; inhibition, % at 3 µM; TAAR1-expressing cells, fluorescence antagonist read-out; shares compounds with TAAR1 antagonist; AID 651785; in the data active = inhibition above about 49%;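 also: CHO-Ga16 host cells challenged with agonist PEA near its EC80; 0% = agonist at EC80 plus vehicle and 100% = vehicle with no agonist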
Ga16 nonsel ag = nonselective Ga16 agonism, counter-screen. shares compounds with TAAR1 antagonist. Ga16-expressing cells, calcium fluorescence, agonist counterscreen. activation, % at 3 µM. 18% of 2,400 active; in the data active = activation above about 12%;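 also: 0% = vehicle wells and 100% = saturating stimulus response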
TAAR1 ag counter = counter-screen for human TAAR1 antagonists: TAAR1 agonists; shares compounds with TAAR1 antagonist; hTAAR1 cell line, fluorescence activation, agonist mode; activation, % at 3 µM; 2% of 2,400 active; in the data active = activation above about 37%;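 also: CHO cells stably expressing TAAR1 with calcium dye readout; 0% = DMSO vehicle and 100% = full agonist response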
* = called active by the depositor; nt = not tested or not shown.

SMILES	CHO parental Ca	TAAR1 ag	OX1R antag-1	OX1R antag-2	TAAR1 antagonist	TAAR1 nonsel count	TAAR1 ant conf	Ga16 nonsel ag	TAAR1 ag counter
CS(=O)(=O)c1ccc(C(=O)N2CCN(C(=O)c3ccco3)CC2)cc1	nt	1	nt	nt	0	nt	nt	nt	nt
COc1ccc(-n2nc(C(=O)NCC(=O)Nc3cccc(Cl)c3)c3ccccc3c2=O)cc1OC	-15	20	16	-14	55*	25*	48	10	11
CN(CC(=O)Nc1cccc(F)c1)C(=O)c1cc(-c2ccco2)nc2ccccc12	-25	11	16	1	44	nt	nt	nt	nt
Cc1ccc(NC(=O)Nc2cccnc2)cc1NC(=O)Nc1cccnc1	-14	2	1	-16	50*	19	35	3	4
COC(=O)c1cccc(NC(=O)c2ccc(S(=O)(=O)N(C)c3ccccc3OC)cc2)c1	nt	13	nt	nt	70*	32*	41	7	5
COc1ccc(OC)c(NC(=O)C2CCCN(S(=O)(=O)c3cccc4cccnc34)C2)c1 (stereo not given)	-21	12	74*	-7	60*	24*	40	9	7
Cc1ccc(-c2c(C(=O)N/N=C/c3cccc(Cl)c3)nnn2-c2nonc2N)cc1	0	4	17	-5	35	nt	nt	nt	nt
COc1ccc(NC(=O)CC2C(=O)N(C)C(=S)N2CCc2ccccc2F)cc1 (stereo not given)	-6	21	4	-21	57*	37*	56*	12*	14
Cc1ccc(NC(=O)CN(C)C(=O)CSc2nc3ccccc3c(=O)n2Cc2ccco2)cc1	-25	2	33	-23	-12	nt	nt	nt	nt
O=C(NCC1CCN(C(=O)C(=O)c2cc3ccccc3o2)CC1)c1ccncc1	nt	2	nt	nt	-8	nt	nt	nt	nt
O=C(Nc1cccc(S(=O)(=O)C(F)F)c1)c1ccc(Cl)c(S(=O)(=O)N2CCOCC2)c1	6	35	12	15	74*	50*	65*	19*	23
COc1ccc(NC(=O)CN(C)C(=O)c2cn(-c3ccccc3)nc2-c2ccc(Cl)cc2)cc1	-18	-1	30	-19	12	nt	nt	nt	nt
O=C1c2cccc(OCC(=O)N3CCCc4ccccc43)c2CCN1Cc1ccc(Br)cc1	-22	11	25	-15	71*	40*	51*	8	2
COc1cc(/C=C(\C#N)c2nc3ccccc3[nH]2)cc(Br)c1OCc1ccccc1	-5	8	24	-11	60*	47*	56*	8	5
O=C(NCc1ccc(F)cc1)C(c1ccccc1)N(C(=O)c1csnn1)c1ccccc1 (stereo not given)	-23	21	7	-12	59*	29*	59*	19*	22
O=C(CCc1nnc(-c2ccc3c(c2)OCO3)o1)NC(c1cccnc1)C(F)(F)F (stereo not given)	-16	0	7	-23	-25	nt	nt	nt	nt
CC1=CC(=O)C(C(C)C)=C/C1=N/OC(=O)c1cccc([N+](=O)[O-])c1	2	0	16	-3	-25	nt	nt	nt	nt
COc1ccc(-c2ccc(CN3C(CC(C)C)C(=O)N(Cc4cn(CCC5OCCCO5)nn4)CCS3(=O)=O)cc2)cc1OC (stereo not given)	nt	7	nt	nt	57*	24*	33	7	6
Cc1nc(-c2cccc(NC(=O)c3ccc(-n4nccc4C)cc3)c2)cs1	-14	30	15	-13	69*	33*	46	10	7
O=C(CCSCc1cccc(F)c1)NCCc1ccccc1	2	19	6	-31	56*	4	69*	7	26
Cc1c(C(=O)NCc2c(F)cc(F)cc2F)oc2ccc(S(=O)(=O)N3CCOCC3)cc12	-4	19	5	2	68*	24*	47	11	17
OC1(c2ccc(F)cc2)CSC(=Nc2cccnc2)N1Cc1ccco1 (stereo not given)	-3	2	61	2	18	nt	nt	nt	nt
O=C(/C=C(\Nc1cccc(Cl)c1F)c1ccccc1)c1ccccc1	nt	-2	nt	nt	19	nt	nt	nt	nt
